Activity calls are given as the source filed them. The calls are words filed in the database; no cut-off is given here.

The nature of data set [1]: AUC in C57BL/6 mouse at 5 mg/kg, po measured up to 120 mins by LC-MS/MS analysis. Type of data set: ADME, organism-based. As to conditions: in vivo. Set-up: route oral, dose 5 mg/kg, time <=120.
Data set [2] can be described thus: Drug recovery in C57BL/6 mouse feces at 5 mg/kg, po measured after 24 hrs by LC-MS/MS analysis. Type of data set: ADME, organism-based. To be noted: read-out: Drug recovery.
Data set [3] concerns the target T1, G-protein coupled bile acid receptor 1 (Homo sapiens, UniProt Q8TDU6).
T1 sequence (Q8TDU6 whole entry): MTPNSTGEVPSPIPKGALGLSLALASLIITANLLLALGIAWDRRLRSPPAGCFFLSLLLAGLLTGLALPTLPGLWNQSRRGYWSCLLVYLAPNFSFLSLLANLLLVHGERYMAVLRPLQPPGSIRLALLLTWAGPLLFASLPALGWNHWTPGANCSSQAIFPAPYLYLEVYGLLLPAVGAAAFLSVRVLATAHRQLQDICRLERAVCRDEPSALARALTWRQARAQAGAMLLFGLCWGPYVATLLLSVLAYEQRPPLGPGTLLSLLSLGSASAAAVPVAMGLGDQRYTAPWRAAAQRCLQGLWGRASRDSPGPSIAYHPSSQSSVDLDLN
Put plainly: Agonist activity at recombinant human TGR5 expressed in CHO cells assessed as increase in cAMP accumulation after 30 mins by TR-FRET assay. Type of data set: functional, cell-based.

The nature of data set [4]: Apparent permeability of the compound across apical to basolateral side in human Caco-2 cells. Type of data set: ADME, cell-based.
The nature of data set [5]: Apparent permeability of the compound across basolateral to apical side in human Caco-2 cells. The data set is classed as ADME, cell-based.
Data set [6] deals with Clostridioides difficile. Put plainly: Inhibition of TCA-induced Clostridioides difficile RPRE2 spore germination at 50 uM measured once every minute for 20 mins by microplate reader analysis. Type of data set: functional. In outline: (§1)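 Germination of C. difficile spores was induced with 2000 μM taurocholate (TCA), and test compound was added to inhibit it.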
Data set [7] deals with Clostridioides difficile. Put plainly: Inhibition of TCA-induced Clostridioides difficile RPRE2 spore germination at 200 uM measured once every minute for 20 mins by microplate reader analysis. The data set is classed as functional. In short, it runs like this: as §1
The target of data set [8] is T2, Bile acid receptor (Homo sapiens) (UniProt Q96RI1).
T2 sequence (whole entry): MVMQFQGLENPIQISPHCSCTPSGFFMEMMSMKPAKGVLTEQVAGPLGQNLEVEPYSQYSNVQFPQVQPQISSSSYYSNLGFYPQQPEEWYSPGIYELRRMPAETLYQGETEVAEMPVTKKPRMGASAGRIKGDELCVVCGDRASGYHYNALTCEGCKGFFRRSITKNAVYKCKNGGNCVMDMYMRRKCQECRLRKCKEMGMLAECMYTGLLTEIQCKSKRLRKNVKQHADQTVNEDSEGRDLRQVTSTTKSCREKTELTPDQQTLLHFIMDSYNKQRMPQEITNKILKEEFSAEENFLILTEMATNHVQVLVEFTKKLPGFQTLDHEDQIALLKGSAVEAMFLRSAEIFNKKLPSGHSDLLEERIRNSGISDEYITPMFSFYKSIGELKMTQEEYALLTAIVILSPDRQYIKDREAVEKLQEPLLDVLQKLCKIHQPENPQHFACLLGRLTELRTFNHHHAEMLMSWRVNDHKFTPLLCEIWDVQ
Put plainly: Agonist activity at FXR (unknown origin).

For data set [9], the target named is T3, Vitamin D3 receptor (Homo sapiens) (UniProt P11473).
T3 sequence (whole entry): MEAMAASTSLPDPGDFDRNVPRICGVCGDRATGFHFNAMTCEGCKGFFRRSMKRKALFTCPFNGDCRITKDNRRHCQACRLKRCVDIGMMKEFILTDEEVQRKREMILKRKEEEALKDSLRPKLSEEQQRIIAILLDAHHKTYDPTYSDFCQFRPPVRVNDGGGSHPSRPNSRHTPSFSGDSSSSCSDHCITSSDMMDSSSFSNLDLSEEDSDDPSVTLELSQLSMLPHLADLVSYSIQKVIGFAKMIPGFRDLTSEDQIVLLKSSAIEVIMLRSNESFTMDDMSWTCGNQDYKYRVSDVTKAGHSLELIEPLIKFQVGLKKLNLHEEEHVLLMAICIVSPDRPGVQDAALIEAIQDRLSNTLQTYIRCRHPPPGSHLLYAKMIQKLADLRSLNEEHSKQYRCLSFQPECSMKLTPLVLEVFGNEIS
The data set can be described thus: Agonist activity at VDR (unknown origin).

A further data set concerns HEK293. The data set can be described thus: Cytotoxicity against human HEK293 cells at 10 uM. Type of data set: cell-based. As to conditions: hek293, 10 µM.

What is called AUC is concentration integrated over time. A higher AUC goes with more exposure. As for `CO[C@@H]1CC[C@@]2(C)[C@@H](C1)C[C@@H](O)[C@@H]1[C@@H]2CC[C@]2(C)[C@@H]([C@H](C)CCc3nnn[n-]3)CC[C@@H]12.[Na+]`, the AUC at 2 h in data set [1] amounted to 37700 ng·h/mL. Further, the dose excreted at 24 h in data set [2] was determined as 7.7%.
What is called EC50 is the concentration at which the effect is half-maximal. For the compound `CO[C@@H]1C[C@@H]2C[C@H](O)CC[C@]2(C)[C@H]2CC[C@]3(C)[C@@H]([C@H](C)CCC(=O)O)CC[C@H]3[C@H]12`, the EC50 in [3] was 76.8 nM.
What is called Papp A→B is how fast a substance crosses the layer from the apical side. One may read the Papp B→A as the apparent permeability from the basolateral to the apical side of a cell layer. Regarding `Cc1nnc(CC[C@@H](C)[C@H]2CC[C@H]3[C@@H]4[C@H](O)C[C@@H]5C[C@H](O)CC[C@]5(C)[C@H]4CC[C@]23C)o1`, in data set [4], the apical-to-basolateral permeability (Papp A→B) turned out to be 2.6 ×10⁻⁶ cm/s. Besides, the Papp B→A in data set [5] was 1.5 ×10⁻⁶ cm/s. In [1], this compound yielded an AUC at 2 h of 45800 ng·h/mL. For the same compound, the dose excreted at 24 h in [2] was found to be 0.5%.
In the case of `CO[C@@H]1C[C@@H]2C[C@H](O)CC[C@]2(C)[C@H]2CC[C@]3(C)[C@@H]([C@H](C)CCC(=O)N(CCCNC(=O)[C@H](O)[C@@H](O)[C@H](O)[C@H](O)CO)CCCNC(=O)[C@H](O)[C@@H](O)[C@H](O)[C@H](O)CO)CC[C@H]3[C@H]12`, in data set [3], the EC50 amounted to 567 nM.
Regarding `CO[C@@H]1CC[C@@]2(C)[C@@H](C1)C[C@H](OS(=O)(=O)[O-])[C@@H]1[C@@H]2CC[C@]2(C)[C@@H]([C@H](C)CCC(=O)N3CCCC3)CC[C@@H]12.[Na+]`, in the data set on Clostridioides difficile [6], the inhibition entry is “Active”. In data set [1], this compound had an AUC at 2 h of 14300 ng·h/mL. For the same compound, the dose excreted at 24 h in [2] turned out to be 29.1%.
Regarding `CO[C@@H]1CC[C@@]2(C)[C@@H](C1)C[C@@H](O)[C@@H]1[C@@H]2CC[C@]2(C)[C@@H]([C@H](C)CCc3nn[nH]n3)CC[C@@H]12`, in the data set with Clostridioides difficile [6], the inhibition result is “Active”.
Compound `CO[C@@H]1CC[C@@]2(C)[C@@H](C1)C[C@H](O)[C@@H]1[C@@H]2CC[C@]2(C)[C@@H]([C@H](C)CCC(=O)N3CCCC3)CC[C@@H]12` came in with an area under the curve (AUC) at 2 h in [1] of 29600 ng·h/mL. The dose excreted at 24 h in data set [2] came to 3%.
For the compound `CO[C@@H]1CC[C@@]2(C)[C@@H](C1)C[C@@H](OS(=O)(=O)[O-])[C@@H]1[C@@H]2CC[C@]2(C)[C@@H]([C@H](C)CCc3nnn[n-]3)CC[C@@H]12.[Na+].[Na+]`, in the data set with Clostridioides difficile [6], the inhibition entry is “Active”. In [1], this compound registered an exposure (AUC) at 2 h of 4840 ng·h/mL. For the same compound, the dose excreted at 24 h in data set [2] was 89.1%.
For `CO[C@@H]1C[C@@H]2C[C@H](O)CC[C@]2(C)[C@H]2CC[C@]3(C)[C@@H]([C@H](C)CCC(=O)NC[C@H](O)[C@@H](O)[C@H](O)[C@H](O)CO)CC[C@H]3[C@H]12`, in data set [1], the exposure (AUC) at 2 h is 1520 ng·h/mL. For the same compound, the dose excreted at 24 h in data set [2] was 11.7%. Also, in data set [3], the EC50 was 33.3 nM. For the same compound, the inhibition entry in the data set on Clostridioides difficile [7] is “inactive”.
On to `CO[C@@H]1C[C@@H]2C[C@H](O)CC[C@]2(C)[C@H]2CC[C@]3(C)[C@@H]([C@H](C)CCc4nnc(C)o4)CC[C@H]3[C@H]12`, for which the Papp A→B in [4] came out at 0.27 ×10⁻⁶ cm/s. Also, in [5], the apparent permeability from basolateral to apical (Papp B→A) came to 0.12 ×10⁻⁶ cm/s. Besides, the AUC at 2 h in [1] worked out at 25700 ng·h/mL. For the same compound, the dose excreted at 24 h in data set [2] came out at 7.1%. The outcome in data set [8] and in data set [9] was inactive. In addition, in the data set on HEK293, the Activity result is reported as “Non-Toxic”.
Compound `CO[C@@H]1C[C@@H]2C[C@H](O)CC[C@]2(C)[C@H]2CC[C@]3(C)[C@@H]([C@H](C)CCC(=O)N(C)C[C@H](O)[C@@H](O)[C@H](O)[C@H](O)CO)CC[C@H]3[C@H]12` had an area under the curve (AUC) at 2 h in data set [1] of 1250 ng·h/mL. In data set [2], the dose excreted at 24 h was 39.7%. In addition, in [3], the concentration giving a half-maximal response (EC50) is 62.3 nM. The inhibition entry with Clostridioides difficile [7] was “inactive”.

(Values after ChEMBL document CHEMBL4732028, “Structural modifications that increase gut restriction of bile acid derivatives” (RSC Med Chem, 2021).)
